Assays:
Plasmodium falciparum = assay: Antiplasmodial activity against drug-sensitive erythrocyte stage of Plasmodium falciparum NF54 assessed as reduction in [3H]-hypoxanthine incorporation pretreated for 48 hrs followed by [3H]-hypoxanthine addition measured after 24 hrs by liquid scintillation counting method; assay type: functional, organism-based
Outline: (§1)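 IC50 values are the average of three independent assays.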

[1] = system: Trypanosoma brucei rhodesiense; assay: Antitrypanosomal activity against Trypanosoma brucei rhodesiense STIB900 bloodstream forms after 70 hrs by Alamar blue assay; assay type: functional, organism-based; details: STIB900, 70 h; outline: as §1
Trypanosoma cruzi = assay: Antiprotozoal activity against trypomastigote form of Trypanosoma cruzi Tulahuen C2C4 infected in rat L6 cells after 96 hrs by CPRG/Nonidet-based photometric method; assay type: functional, organism-based; details: Tulahuen C2C4, L6, 96 h
L6 = assay: Cytotoxicity against rat L6 cells after 70 hrs by alamar blue assay; assay type: cell-based; details: L6, 70 h; outline: as §1
[2] = Selectivity index, ratio of IC50 for rat L6 cells to IC50 for drug-sensitive erythrocyte stage of Plasmodium falciparum NF54; assay type: toxicity; details: read-out: Ratio IC50
[3] = Selectivity index, ratio of IC50 for rat L6 cells to IC50 for Trypanosoma brucei rhodesiense STIB900 bloodstream forms; assay type: toxicity; details: read-out: Ratio IC50
[4] = Selectivity index, ratio of IC50 for rat L6 cells to IC50 for trypomastigote form of Trypanosoma cruzi Tulahuen C2C4 infected in rat L6 cells; assay type: toxicity, cell-based; details: read-out: Ratio IC50
Leishmania donovani = assay: Antileishmanial activity against Leishmania donovani MHOM/ET/67/L82 axenic amastigotes after 70 hrs by alamar blue staining based fluorescence assay; assay type: functional, organism-based; details: MHOM/ET/67/L82, 70 h; outline: as §1
[5] = Selectivity index, ratio of IC50 for rat L6 cells to IC50 for Leishmania donovani MHOM/ET/67/L82 axenic amastigotes; assay type: toxicity; details: read-out: Ratio IC50

Compound	IC50 (Plasmodium falciparum) [µM]	IC50 [1] [µM]	IC50 (Trypanosoma cruzi) [µM]	IC50 (L6) [µM]	selectivity ratio [2]	selectivity ratio [3]	selectivity ratio [4]	IC50 (Leishmania donovani) [µM]	selectivity ratio [5]
CC(C)c1cc(CC[C@@H]2C(=O)CCCC2(C)C)c(O)cc1O	0.4	19.7	27.6	33.6	84	1.7	1.2	–	–
CCCCCCCCCCCCCCCCOP(=O)([O-])OCC[N+](C)(C)C [MILTEFOSINE]	–	–	–	–	–	–	–	0.12	–
CC(C)[C@H]1C(=O)C2=C(C1=O)[C@@]1(C)CCCC(C)(C)[C@@H]1CC2=O	3.6	1	4.6	2.6	0.7	2.6	0.6	1	2.6

From ChEMBL document CHEMBL4145616, “Phytochemical Study of Salvia leriifolia Roots: Rearranged Abietane Diterpenoids with Antiprotozoal Activity” (J Nat Prod, 2018)
